Sampled rows, rich in hits. Any-hit rate of the full collection: about 2.4%.
LGR2 inh: Drosophila LGR2 receptor signaling inhibition; HEK293 LGR2, CRE-luciferase, bursicon-stimulated, 4 h; inhibition, % at 9.99 µM; hit rate 0.35% among 380,000; AID 720647;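 active = drop in luminescence signal, shown as inhibition above about 50% in the replicate tests, limit read from the data, passing the limit was not always enough; inconclusive = probably only some replicates passing the limit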;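 note: agonist challenge used bursicon conditioned medium at about half maximal strength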
rRNA inh HTS: selective bacterial rRNA inhibition in E. coli | E. coli WT GFP vs humanized-ribosome RFP mutants, fluorescence, 24 h; stronger effect = lower value; DMSO median 0, no signal -100 | GFP signal change (wild-type ribosome), % (test concentration not listed) | hit rate 1.6% among 350,000 | AID 720706;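 active = significant combined selectivity score with lowered wild-type GFP, culture density cut under 30%, mutant RFP and density less affected; inactive = any of these conditions unmet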
E-selectin induc: induces E-selectin expression in human endothelial cells; HUVEC E-selectin immunofluorescence imaging; normalized: neutral wells 0, TNF-alpha wells 100; hit rate 0.37% among 260,000; activation, % at 7.58 µM;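 active = mean E-selectin-positive cell signal at least 10% of the positive control, reached in at least 60% of replicates, without over 20% cell loss; inconclusive = no rule given, readout overlaps actives, possibly toxicity-flagged; inactive = the rest, including those meeting only one limit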
Target sequence (P16581 whole entry, looked up): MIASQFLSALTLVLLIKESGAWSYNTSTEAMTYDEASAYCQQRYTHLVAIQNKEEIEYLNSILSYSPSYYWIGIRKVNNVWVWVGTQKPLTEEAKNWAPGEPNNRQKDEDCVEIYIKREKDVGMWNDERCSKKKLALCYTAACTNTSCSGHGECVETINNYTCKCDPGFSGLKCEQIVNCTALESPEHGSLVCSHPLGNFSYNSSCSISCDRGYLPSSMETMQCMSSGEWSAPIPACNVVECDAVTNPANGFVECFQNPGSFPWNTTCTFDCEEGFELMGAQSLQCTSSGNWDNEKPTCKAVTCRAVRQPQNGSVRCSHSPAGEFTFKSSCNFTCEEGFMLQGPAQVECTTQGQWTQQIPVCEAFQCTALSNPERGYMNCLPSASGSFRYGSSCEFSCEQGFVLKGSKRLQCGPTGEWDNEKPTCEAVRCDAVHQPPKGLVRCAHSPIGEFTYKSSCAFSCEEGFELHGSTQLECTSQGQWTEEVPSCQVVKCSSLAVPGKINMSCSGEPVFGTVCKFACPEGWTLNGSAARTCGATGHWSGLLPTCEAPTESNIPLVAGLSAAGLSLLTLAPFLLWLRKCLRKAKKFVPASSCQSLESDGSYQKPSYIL
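Test system: HUVEC | Signal: Immunofluorescence imaging | Read-out: Percent E-selectin-positive cells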
EWS-Fli block: EWS/Fli transcriptional activity inhibition; A673 NR0B1-luciferase reporter, viability-normalised; inhibition, % at 12.6 µM; hit rate 0.67% among 350,000; AID 651661;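 active = mean inhibition of at least 50% after viability correction, with every replicate also passing that limit; inconclusive = mean reaches 50% but only one of two replicates passes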;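 note: firefly luciferase signal divided by Alamar Blue viability fluorescence both relative to DMSO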
HepG2 cytotox: kills or reduces viability of HepG2 cells | ATP luminescence, 72 h | 30 tested, under 10 active | activity change, negative = cytotoxicity, unspecified at 26 µM | shares compounds with rRNA inh HTS | AID 743480;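 active = compounds whose fitted half-maximal signal-loss concentration is at most twice their highest valid dose; inconclusive = flat curve with 30 to 70% signal loss, or poor fit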
AID977621: growth inhibition of wild-type GFP E. coli, dose response, H69 mutant RFP, cherry-pick; AID 977621; shares compounds with rRNA inh HTS; 1,900 tested, under 10 active; activity change, negative = inhibition at 50 µM; E. coli wild-type GFP strain growth, fluorescence, 24 h;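 active = Wild-type ribosome reporter drop at least double the humanized mutant ribosome reporter drop, growth loss under a set limit; inconclusive = no clear call, values can overlap the other calls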;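 note: wild-type GFP and H69 mutant RFP strains grown together 50/50 in each well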
AID977628: growth of wild-type and h24-humanized E. coli strains – h24 mutant RFP vs wild-type GFP, cherry-pick, dose response; shares compounds with rRNA inh HTS; 1,900 tested, under 10 active; activity change, negative = inhibition at 50 µM; E. coli WT GFP strain growth, fluorescence, 24 h;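 active = compound lowering the normal-ribosome reporter at least twice as much as the humanized-ribosome reporter, growth loss under a set limit; inconclusive = no clear call, values can overlap the other calls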;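 note: wild-type GFP and h24 humanized RFP strains co-cultured 1 to 1 per well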
Numbers without * were called inactive; u = inconclusive; x = not tested or not shown; ! = not active in a repeat; [ ] = dose if it differs, or a comment.

SMILES	LGR2 inh	rRNA inh HTS	E-selectin induc	EWS-Fli block	AID977621	AID977628	others
O=C(Nc1cc(F)ccc1F)N1CCCCN2[C@H](CO)[C@H](c3ccc(-c4cccnc4)cc3)[C@@H]2C1	2	-4	0	-17	x	x
Cc1ccc(NS(=O)(=O)c2ccc3c(c2)CCC(=O)N3)cc1C	5	-23*!	-2	-2	-3.4	u
O=C(N[C@H]1CC1c1ccccc1)c1ccc([N+](=O)[O-])cc1 (stereo not given in full)	-3	-28*	1	-94	u	-7.8
C=CCn1c(SCC(=O)N2CCCC2=O)nc2sc(CC)cc2c1=O	-25	-23*	x	0	-18	u
CNC[C@H]1Oc2c(N)cccc2C(=O)N(C)C[C@H]1C	x	2	x	x	x	x
COc1ccc2c(CC(=O)NCc3ccc4c(c3)OCO4)coc2c1	-6	-25*	x	0	2.3	u
C[C@H]1CN([C@@H](C)CO)C(=O)c2cc(NC(=O)Nc3ccc(F)cc3)ccc2O[C@H]1CN(C)S(C)(=O)=O	-26	-1	25	9	x	x
CC(C)NC(=O)N(C)C[C@@H]1Oc2ccccc2C(=O)N(C)C[C@@H]1C	x	-3	x	x	x	x
O=C(Nc1cccc2ncccc12)c1ccc([N+](=O)[O-])o1	1	-1	0	40	x	x
Cc1ccc(C(=O)Nc2ccc(C)c(S(=O)(=O)Nc3ccccc3Cl)c2)s1	9	-32*	x	1	-12	u
O=C(Nc1cc(F)ccc1F)N1CCCCN2[C@@H](CO)[C@H](c3ccc(-c4ccncc4)cc3)[C@@H]2C1	-3	-19*	0	-20	-14	x
CCOC(=O)CSc1nnc(-c2ccc(OC)cc2)n1CC	x	x	1	x	x	x
Cc1cc(C(=O)COC(=O)c2ccc(O)cc2)c(C)n1CC(F)(F)F	-109	-20*	1	-75	-11	-4.5
COc1ccc(CCC(C)NC2CCCCCCC2)cc1 (stereo not given)	11	8	-1	11	x	x
O=C(C[C@H]1CC[C@H]2[C@@H](COC[C@@H](O)CN2C(=O)Nc2ccc(Cl)cc2)O1)N1CCCCC1	-25	-18*	0	-51	x	u
CN1C(=O)c2cc(NC(=O)c3cccs3)ccc2OC[C@H]2O[C@H](CC(=O)NCC(F)(F)F)CC[C@@H]21	-2	-1	0	-18	x	x
O=C(CCc1nc2ccccc2s1)c1ccccc1	-14	x	x	x	x	x
Cc1ccccc1COc1ccc(-c2nn[nH]n2)cc1	-5	-25*	x	0	u	x
CC(=O)N1c2c(cc(Br)cc2S(=O)(=O)N2CCN(c3ccccc3F)CC2)CC1C (stereo not given)	7	2	0	25	x	x
N#Cc1cnn(-c2cc(Cl)ccc2Cl)c1N	1	x	x	6	x	x
C[C@@H]1CN([C@H](C)CO)C(=O)c2cc(C#Cc3cccnc3)cnc2O[C@@H]1CN(C)C(=O)CN(C)C	-2	1	0	-6	x	x
COCCCn1c(C)cc(C(=O)COC(=O)CCc2nc3ccccc3c(=O)[nH]2)c1C	2	-27*	0	-57	-15	x
COc1cccc(CNCc2ccc(OC)cc2OC)c1	19	2	1	6	x	x
CO[C@H]1CC[C@H]2CCN(C)C(=O)C[C@@H](c3ccccc3)CN(C)C(=O)c3cccc(C#N)c3OC[C@H]1O2	13	0	0	9	x	x
Cc1cc(C(C)(C)C)oc1C(=O)N(CC(=O)NC1CCCC1)c1c(C)cccc1C	37	-25*	x	26	x	-15
SMILES	LGR2 inh	rRNA inh HTS	E-selectin induc	EWS-Fli block	AID977621	AID977628	others
O=C(NC1CCCc2c1cnn2-c1cc(F)cc(F)c1)c1ccccn1 (stereo not given)	-7	-1	0	x	x	x
O=C(COC(=O)c1n[nH]c2ccccc12)Nc1cccc(S(=O)(=O)N2CCOCC2)c1	-4	-25*	4	2	-18	-13
COc1ccc2c3c(n(C)c2c1)[C@@H](CO)N(C(=O)Cc1ccccc1)CC31CN(C(=O)Cc2ccccc2)C1	10	-3	0	19	x	x
O=S1(=O)c2ccccc2C(O)(c2ccccc2)c2ccccc21	8	-21*	0	5	x	u
CCS(=O)(=O)N1CCC2(CC1)CN(CC1CCOCC1)[C@H](CO)c1c2c2ccc(OC)cc2n1C	-3	13	1	0	x	x
CC(C)Oc1ccc(C(=O)Nc2cccc3cccnc23)cc1	-20	-22*	1	-15	-14	-1.1
CCOC(=O)C1=C(C)NC(C)=C(C(=O)OCC)C1c1ccc(OC)c(OC)c1	-27	-1	1	3	x	x
c1ccc(-c2sc3ccccc3c2-c2ccc(OCCN3CCCCC3)cc2)cc1	-1	-17*	0	13	2.7	13
O=[N+]([O-])c1ccc(C[n+]2ccc(Cc3ccccc3)cc2)cc1	-10	11	x	8	x	x
O=C(C[C@H]1C=C[C@H](NS(=O)(=O)c2ccccc2)[C@H](CO)O1)NCc1ccncn1	9	-1	1	0	x	x
COc1ccc2c3c([nH]c2c1)[C@H](CO)N(C(=O)c1cccnc1)CC31CCN(Cc2cccnc2)CC1	4	0	0	-1	x	x
CCOC(=O)c1ccc(NC(=O)COc2ccc(CNCCO)cc2OCC)cc1	-10	-24*	-3	3	-11	-4.7
Cc1noc(C)c1S(=O)(=O)N(C)C[C@@H]1Oc2ccc(NC(=O)Nc3ccccc3)cc2CC(=O)N([C@@H](C)CO)C[C@@H]1C	-24	5	0	-13	x	x
COc1ccc(CN(C)C[C@H]2Oc3ccc(NC(=O)Cc4cn(C)c5ccccc45)cc3CC(=O)N([C@H](C)CO)C[C@@H]2C)cc1	3	3	1	6	x	x
O=C(CN1C(=O)NC2(CCc3ccccc32)C1=O)c1ccc(Br)cc1 (stereo not given)	-19	-24	0	-3	x	x
Cc1ccc(-c2c(=O)n(O)c3ccccc3[n+]2[O-])cc1	-1	-17*	1	12	-5.6	u
CC1=CC2=NC(=O)/C(=C\c3cccn3CCOc3ccc(C)c(C)c3)C(=N)N2O1	-4	x	x	x	x	x
Oc1c(C(Nc2cccc(C(F)(F)F)c2)c2cccnc2)ccc2cccnc12 (stereo not given)	27	x	x	x	x	x
CCN(CC)c1ccc(C=Nc2cc(C)cc(C)c2)c(O)c1	-6	5	-2	-6	x	x
COC(=O)c1ccc(OS(=O)(=O)c2ccc(NC(C)=O)cc2)cc1	-9	-21*	0	8	x	u
